Test results: ChEMBL document CHEMBL1121461, “Synthesis and diuretic profile of 3-(3-amino-1,2,4-oxadiazol-5-yl)-5-chloro-2,6-pyrazinediamine, an amiloride-type diuretic” (J Med Chem, 1980)
Several values for one entry are separate records, joined by “and”; a condition that tells them apart may be missing. Identical values can stand only once.

Legend:
[1] = Compound was tested for diuretic activity in sodium content of the 3-h sample was measured by flame photometry; format: ADME, Urine; set-up: unit not given beside the values
In short: (§1)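 Rats, four per group (eight in one case), given oral 50 mL/kg 0.2% NaCl load together with test agent by mouth; placed in metabolism cages, urine collected 3 h. Urine volume expressed as % of load; total Na+ and K+ (mequiv × 100) in the 3-h sample by flame photometry. Vehicle controls run alongside; significance p < 0.05, p < 0.01.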

[2] = species: Rattus norvegicus; assay: Compound was tested for diuretic activity in sodium content of the 3-h sample was measured by flame photometry in rat; format: ADME, organism-based, Urine; set-up: unit not given beside the values; conditions: in vivo; in short: as §1
[3] = species: Rattus norvegicus; assay: Compound was tested for diuretic activity in potassium content of the 3-h sample was measured by flame photometry in rat; format: ADME, organism-based, Urine; conditions: in vivo
In short: (§2)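 Rats, four per dose group, given oral 0.2% NaCl load (50 mL/kg) together with test agent orally; placed in metabolism cages, urine collected 3 h. Na+ and K+ content of the 3-h sample by flame photometry; output as % of load and total mequiv × 100, compared against concurrent controls.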

[4] = test system: Rattus norvegicus; assay: Compound was tested for diuretic activity against peroral dose of 100 mg/kg in rat; format: ADME, organism-based, Urine; set-up: dose 100 mg/kg, route oral; conditions: in vivo, po; in short: as §1
[5] = test system: Rattus norvegicus; assay: Compound was tested for diuretic activity against peroral dose of 10 mg/kg in rat; format: ADME, organism-based, Urine; set-up: dose 10 mg/kg, route oral; conditions: in vivo, po; in short: as §2
[6] = test system: Rattus norvegicus; assay: Compound was tested for diuretic activity against peroral dose of 25 mg/kg in rat; format: ADME, organism-based, Urine; set-up: dose 25 mg/kg, route oral; conditions: in vivo, po; in short: as §1
[7] = test system: Rattus norvegicus; assay: Compound was tested for diuretic activity against peroral dose of 50 mg/kg in rat; format: ADME, organism-based, Urine; set-up: dose 50 mg/kg, route oral; conditions: in vivo, po; in short: as §1
[8] = test system: Rattus norvegicus; assay: Compound was tested for diuretic activity against peroral dose of 5 mg/kg in rat; format: ADME, organism-based, Urine; set-up: dose 5 mg/kg, route oral; conditions: in vivo, po; in short: as §1
[9] = test system: Canis familiaris; assay: Compound was tested for diuretic activity in urine volume in dogs at a dose of 5 mg/kg; format: ADME, organism-based, Canis lupus familiaris; set-up: dose 5 mg/kg; conditions: dog, in vivo
In short: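 Six normotensive trained dogs (10.2-17.9 kg), each given a placebo control test before each run. Oral dosing, then 100 mL normal saline injected subcutaneously. Bladder emptied by catheter at onset and 2, 4, 6 h after dosing; dogs in metabolism cages. Total urine volume recorded; Na+ and K+ of an aliquot by flame photometry.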

[10] = Compound was tested for diuretic activity in potassium content of the 3-h sample was measured by flame photometry; format: ADME, Urine; in short: as §1
[11] = species: Canis familiaris; assay: Compound was tested for diuretic activity in urine volume in dog; format: ADME, organism-based, Canis lupus familiaris; conditions: in vivo
In short: (§3)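 Six normotensive trained dogs (10.2-17.9 kg; five for 10 mg/kg runs), oral dosing at 5 or 10 mg/kg, each preceded by placebo control test. Normal saline 100 mL given subcutaneously right after dosing. Bladder emptied by catheter at onset and 2, 4, 6 h; kept in metabolism cages; total urine volume recorded, Na+ and K+ of aliquot by flame photometry.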

[12] = species: Canis familiaris; assay: Compound was tested for diuretic activity urine volume in dog; format: ADME, organism-based, Canis lupus familiaris; conditions: in vivo; in short: as §3

Row | Load [9] | SMILES | Diuretic activity [1] | Diuretic activity [2] | Diuretic activity [3] | Load [4] [%] | Load [5] | Load [6] [%] | Load [7] | Load [8] [%] | Diuretic activity [10] | urine vol [11] [%] | urine vol [12] [%]
1 | 91% and 76.8% | Nc1noc(-c2nc(Cl)c(N)nc2N)n1 | 23.5 and 21.2 and 40 | 24.7 and 33.8 and 42.7 and 41.6 | 1.1 and 2 and 1.8 and 1.9 and 2.1 | 100.4 | 88.8% and 96.9% | 93.3 | 103% and 83.9% | 81.1 | – | – | –
2 | – | Cl.N=C(N)NC(=O)c1nc(Cl)c(N)nc1N.O.O [AMILORIDE HYDROCHLORIDE] | 33.6 and 24.9 and 27.9 and 32.9 | 38 [middle of 4 runs] | 1.5 and 1.7 and 1.6 and 1.1 | 59.7 | 96.8% | 82.1 | 64.9% and 76.2% | 94 | 1.1 and 1.4 and 1.7 | 91.2 | 88.2
